Laboratory results: ChEMBL document CHEMBL4406918, “Inhibitory Effects of Multivalent Polypeptides on the Proliferation and Metastasis of Breast Cancer Cells” (ACS Med Chem Lett, 2019)
Active and inactive are the calls of the source. The rule behind the calls is not given here. Where a SMILES comes first, the peptide text is derived from it.

Columns and labels:
[1] = tested on: 4T1; assay: Induction of cell cycle arrest in mouse 4T1 cells assessed as accumulation at S phase at 0.4 mM incubated for 24 hrs by PI staining based flow cytometric analysis (Rvb =42.35%); format: functional
[2] = Stability in fetal bovine serum assessed as drug degradation measured for 4 hrs by RP-HPLC analysis; format: ADME, cell-free, Bos taurus; conditions: cattle, read-out: Drug degradation
Procedure, shortened: (§1)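 Peptides incubated in serum for up to 12 h. Degradation is followed as the percentage of intact YSL remaining at time points including 4 and 12 h.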

[3] = tested on: 4T1; assay: Induction of cell cycle arrest in mouse 4T1 cells assessed as accumulation at G2/M phase at 0.4 mM incubated for 24 hrs by PI staining based flow cytometric analysis (reference value: 19.82%); format: functional
[4] = tested on: 4T1; assay: Antitumour activity against mouse 4T1 cells xenografted in BALB/c mouse assessed as reduction in size of lung tumor metastatic nodules at 10 mg/kg administered intratumorally and measured after 24 days by H and E staining based inverted optical microscopic method; format: functional, organism-based
Procedure, shortened: (§2)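 After 6 doses of 10 mg/kg to 4T1 tumour-bearing BALB/c mice (saline control), lungs were photographed whole and examined histopathologically for the number and size of metastatic nodules.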

[5] = tested on: 4T1; assay: Inhibition of metastasis in mouse 4T1 cells assessed as disruption in F-actin arrangement at 0.2 mM incubated for 24 hrs by Hoechst 33342 staining based confocal laser scanning microscopic method; format: functional, cell-based
Procedure, shortened: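 After 24 h at 0.2 mM, 4T1 cells were stained for F-actin with Alexa Fluor 488 phalloidin and for nuclei with Hoechst 33342, then imaged by fluorescence for cytoskeletal arrangement and cell morphology.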

[6] = Toxicity in BALB/c mouse xenografted with mouse 4T1 cells assessed as induction of morphological lesions in heart at 10 mg/kg administered intratumorally and measured after 24 days by H and E staining based inverted optical microscopic method; format: organism-based; conditions: in vivo, other, 576 h
[7] = tested on: Erythrocyte; assay: Hemolytic activity in BALB/c mouse RBC at 3.2 mM incubated for 2 hrs by UV-Vis spectrophotometric analysis; format: ADME, cell-based; conditions: 3200 µM
Procedure, shortened: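 Hemolysis assay on red blood cells with dendrimers up to 3.2 mM. Result is expressed as hemolysis rate, with under 5% taken as acceptable.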

[8] = tested on: 4T1; assay: Antitumour activity against mouse 4T1 cells xenografted in BALB/c mouse assessed as increase in damage of tumor tissue at 10 mg/kg administered intratumorally and measured after 24 days by H and E staining based inverted optical microscopic method; format: functional, organism-based
Procedure, shortened: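 Tumours from 4T1-bearing BALB/c mice given 6 doses of 10 mg/kg (saline control) were sectioned and stained with H&E, plus CD31, Ki-67 and TUNEL.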

[9] = tested on: 4T1; assay: Induction of apoptosis in mouse 4T1 cells assessed as late apoptotic cells at 0.4 mM incubated for 24 hrs by Annexin V-FITC/PI based FACS analysis (reference value: 6.62%); format: functional
[10] = tested on: 4T1; assay: Antiinvasive activity in mouse 4T1 cells assessed as inhibition of cell invasion at 0.2 mM incubated for 24 hrs by crystal violet staining based matrigel invasion assay relative to control; format: functional; conditions: 4T1, 24 h
Procedure, shortened: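 4T1 cells, Matrigel-coated Transwell invasion with 0.2 mM compound. Invasion rate comes from counting cells on the underside of the Matrigel-coated porous membrane, relative to untreated control. Mean ± SD, n = 3.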

[11] = tested on: 4T1; assay: Induction of apoptosis in mouse 4T1 cells at 0.8 mM incubated for 24 hrs by PI staining based inverted microscopic method; format: functional, cell-based
Procedure, shortened: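 Live–dead staining of 4T1 cells after 24 h exposure, with PI uptake imaged microscopically. A higher 0.8 mM dose was also tested.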

[12] = tested on: 4T1; assay: Antiproliferative activity against mouse 4T1 cells assessed as cell death at 0.2 mM incubated for 24 hrs by MTT assay relative to control; format: functional
Procedure, shortened: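 Mouse 4T1 breast cancer cells exposed for 24 h (doses include 0.1 and 0.2 mM), then read by MTT for viability or cell death. Mean ± SD, n = 6.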

[13] = Toxicity in BALB/c mouse xenografted with mouse 4T1 cells assessed as change in serum creatinine level at 10 mg/kg administered intratumorally and measured after 24 days; format: organism-based; conditions: in vivo, other, 576 h
[14] = tested on: 4T1; assay: Induction of apoptosis in mouse 4T1 cells assessed as necrotic cells at 0.4 mM incubated for 24 hrs by Annexin V-FITC/PI based FACS analysis (reference value: 0.47%); format: functional
[15] = Toxicity in BALB/c mouse xenografted with mouse 4T1 cells assessed as change in body weight at 10 mg/kg administered intratumorally and measured after 24 days; format: organism-based; conditions: in vivo, other, 576 h
Procedure, shortened: (§3)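 BALB/c mice bearing subcutaneous 4T1 tumours received 6 doses of 10 mg/kg, with equal YSL-monomer molar amounts across compounds and saline as control. Tumour volume growth curves and body weights were tracked. Mean ± SD, n = 5.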

[16] = Toxicity in BALB/c mouse xenografted with mouse 4T1 cells assessed as change in blood urea nitrogen level at 10 mg/kg administered intratumorally and measured after 24 days; format: organism-based; conditions: in vivo, other, 576 h
[17] = Stability in fetal bovine serum assessed as drug degradation measured for 12 hrs by RP-HPLC analysis; format: ADME, cell-free, Bos taurus; conditions: cattle, read-out: Drug degradation; procedure, shortened: as §1
[18] = tested on: 4T1; assay: Antiproliferative activity against mouse 4T1 cells at 0.1 mM incubated for 24 hrs by MTT assay; format: functional, cell-based
[19] = Toxicity in BALB/c mouse xenografted with mouse 4T1 cells assessed as induction of morphological lesions in spleen at 10 mg/kg administered intratumorally and measured after 24 days by H and E staining based inverted optical microscopic method; format: organism-based; conditions: in vivo, other, 576 h
[20] = Toxicity in BALB/c mouse xenografted with mouse 4T1 cells assessed as induction of morphological lesions in liver at 10 mg/kg administered intratumorally and measured after 24 days by H and E staining based inverted optical microscopic method; format: organism-based; conditions: in vivo, other, 576 h
[21] = tested on: 4T1; assay: Antitumour activity against mouse 4T1 cells xenografted in BALB/c mouse assessed as inhibition in tumor growth at 10 mg/kg administered intratumorally and measured every 3 days for 24 days; format: functional, organism-based; procedure, shortened: as §3
[22] = tested on: 4T1; assay: Inhibition of cell migration in mouse 4T1 cells assessed as wound closure rate at 0.2 mM measured up to 36 hrs by inverted optical microscopic method based wound healing assay (reference value: 82%); format: functional; design: scale not given: the % may be the effect or the level left
[23] = tested on: 4T1; assay: Induction of cell cycle arrest in mouse 4T1 cells assessed as accumulation at G0/G1 phase at 0.4 mM incubated for 24 hrs by PI staining based flow cytometric analysis (reference value: 37.78%); format: functional
[24] = tested on: 4T1; assay: Inhibition of cell migration in mouse 4T1 cells assessed as migration frequency at 0.2 mM incubated for 24 hrs by crystal violet staining based transwell assay relative to control; format: functional; design: scale not given: the % may be the effect or the level left
Procedure, shortened: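 4T1 cells, Transwell migration with 24 h exposure to 0.2 mM. Migration rate comes from counting cells on the bottom of the porous membrane. Mean ± SD, n = 3.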

[25] = tested on: 4T1; assay: Induction of apoptosis in mouse 4T1 cells assessed as early apoptotic cells at 0.4 mM incubated for 24 hrs by Annexin V-FITC/PI based FACS analysis (reference value: 0.76%); format: functional
[26] = tested on: 4T1; assay: Induction of apoptosis in mouse 4T1 cells assessed as viable cells at 0.4 mM incubated for 24 hrs by Annexin V-FITC/PI based FACS analysis (reference value: 92.2%); format: functional; conditions: 4T1, 24 h, read-out: Activity
[27] = tested on: 4T1; assay: Antitumour activity against mouse 4T1 cells xenografted in BALB/c mouse assessed as reduction in number of lung tumor metastatic nodules at 10 mg/kg administered intratumorally and measured after 24 days by H and E staining based inverted optical microscopic method; format: functional, organism-based; procedure, shortened: as §2
[28] = Toxicity in BALB/c mouse xenografted with mouse 4T1 cells assessed as induction of morphological lesions in kidney at 10 mg/kg administered intratumorally and measured after 24 days by H and E staining based inverted optical microscopic method; format: organism-based; conditions: in vivo, other, 576 h

## COC(=O)[C@H](CC(C)C)NC(=O)[C@H](CO)NC(=O)[C@@H](N)Cc1ccc(O)cc1 (H-Tyr-Ser-Leu-OMe)
[1]
  Activity: 42.35%
[2]
  metabolised at 4 h: 60%
[3]
  Activity: 48.48%
[4]
  Activity: Active
[5]
  F-actin disruption (qualitative): Active
[6]
  Activity: Non-Toxic
[7]
  Activity: Non-Toxic
[8]
  Activity: Active
[9]
  Activity: 10.3%
[10]
  inhibition at 200 µM: 92%
[11]
  Activity: Active
[12]
  Activity: 2%
[13]
  Activity: Non-Toxic
[14]
  Activity: 1.23%
[15]
  Activity: Non-Toxic
[16]
  Activity: Non-Toxic
[17]
  metabolised at 12 h: 100%
[18]
  Activity: inactive
[19]
  Activity: Non-Toxic
[20]
  Activity: Non-Toxic
[21]
  Activity: Active
[22]
  Activity: 80%
[23]
  Activity: 37.41%
[24]
  Activity: 82%
[25]
  Activity: 0.88%
[26]
  viability at 400 µM: 87.6%
[27]
  Activity: Active
[28]
  Activity: Non-Toxic
